For 13 molecules, Activity, inhibition and Inhibition results are on record in ChEMBL document CHEMBL1146361, “Studies on acyclic pyrimidines as inhibitors of mycobacteria” (Bioorg Med Chem, 2007).

Molecules are shown by their SMILES. Active and inactive are the calls of the source. The calls are words filed in the database; no cut-off is given here.

In assay [1] the test system is Proteus vulgaris. As to the kind of experiment: Antibacterial activity against Proteus vulgaris up to 100 ug/ml after 16 to 20 hrs by broth microdilution method. The assay is classed as functional, organism-based. On the technique in general: Broth dilution looks for growth in wells or tubes with falling amounts of substance.
The test system of assay [2] is Mycobacterium tuberculosis. Put plainly: Antimycobacterial activity against Mycobacterium tuberculosis H37Ra at 100 ug/mL after 24 to 48 hrs by MABA. The assay is classed as functional. Put shortly: (§1)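 Compounds in DMSO (100× highest final concentration), diluted in 7H9GC; tested at 100, 50, 10 and 1 µg/mL in triplicate, three experiments. Frozen inoculum diluted in 7H9GC. Read visually and spectrophotometrically. […], mean given. Visual MIC = lowest concentration preventing blue-to-pink change.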

The test system of assay [3] is HepG2. Put plainly: Toxicity against HepG2 cells. It is filed as functional, cell-based. To be noted: Homo sapiens.
The subject of assay [4] is Bacillus subtilis. Put plainly: Antibacterial activity against Bacillus subtilis up to 100 ug/ml after 16 to 20 hrs by broth microdilution method. The assay is classed as functional, organism-based.
Assay [5] has as its system Pseudomonas aeruginosa. Put plainly: Antibacterial activity against Pseudomonas aeruginosa up to 100 ug/ml after 16 to 20 hrs by broth microdilution method. It is filed as functional, organism-based.
For assay [6], the system named is Streptococcus pneumoniae. Put plainly: Antibacterial activity against Streptococcus pneumoniae up to 100 ug/ml after 16 to 20 hrs by broth microdilution method. The assay is classed as functional, organism-based.
The test system of assay [7] is Enterococcus faecalis. As to the kind of experiment: Antibacterial activity against Enterococcus faecalis up to 100 ug/ml after 16 to 20 hrs by broth microdilution method. The assay is classed as functional, organism-based.
In assay [8] the test system is Mycobacterium tuberculosis. Put plainly: Antimycobacterial activity against Mycobacterium tuberculosis H37Ra at 10 ug/mL after 24 to 48 hrs by MABA. The assay is classed as functional. A digest of the protocol: as §1
Assay [9] has as its system Staphylococcus aureus. As to the kind of experiment: Antibacterial activity against Staphylococcus aureus up to 100 ug/ml after 16 to 20 hrs by broth microdilution method. It is filed as functional, organism-based.
Assay [10] has as its system Mycobacterium avium. Put plainly: Antimycobacterial activity against Mycobacterium avium ATCC 25291 at 50 ug/mL after 24 to 48 hrs by MABA. The assay is classed as functional. A digest of the protocol: as §1
A general note: Alamar Blue is a resazurin reagent that responds to reducing activity.

The test system of assay [11] is Salmonella typhimurium. As to the kind of experiment: Antibacterial activity against Salmonella Typhimurium up to 100 ug/ml after 16 to 20 hrs by broth microdilution method. The assay is classed as functional, organism-based. To be noted: Salmonella enterica subsp. enterica serovar Typhimurium.
Assay [12] deals with Mycobacterium tuberculosis. As to the kind of experiment: Antimycobacterial activity against Mycobacterium tuberculosis H37Ra at 50 ug/mL after 24 to 48 hrs by MABA. It is filed as functional. A digest of the protocol: as §1
The test system of assay [13] is Staphylococcus epidermidis. As to the kind of experiment: Antibacterial activity against Staphylococcus epidermidis up to 100 ug/ml after 16 to 20 hrs by broth microdilution method. The assay is classed as functional, organism-based.
Assay [14] relates to Escherichia coli. Put plainly: Antibacterial activity against Escherichia coli up to 100 ug/ml after 16 to 20 hrs by broth microdilution method. It is filed as functional, organism-based.
Assay [15] concerns Mycobacterium avium. Put plainly: Antimycobacterial activity against Mycobacterium avium ATCC 25291 at 100 ug/mL after 24 to 48 hrs by MABA. The assay is classed as functional. A digest of the protocol: as §1
Assay [16] has as its system Mycobacterium avium. As to the kind of experiment: Antimycobacterial activity against Mycobacterium avium ATCC 25291 at 1 ug/mL after 24 to 48 hrs by MABA. It is filed as functional. Put shortly:
as §1

Assay [17] has as its system Mycobacterium tuberculosis. As to the kind of experiment: microbe, parasite or virus in culture. The following applies: H37Ra.
Assay [18] deals with Mycobacterium avium. As to the kind of experiment: Antimycobacterial activity against Mycobacterium avium ATCC 25291 at 2 ug/mL after 24 to 48 hrs by MABA. It is filed as functional.
Assay [19] concerns Mycobacterium avium. As to the kind of experiment: Antimycobacterial activity against Mycobacterium avium ATCC 25291 at 10 ug/mL after 24 to 48 hrs by MABA. It is filed as functional. Put shortly:
as §1

Assay [20] concerns Mycobacterium avium. As to the kind of experiment: Antimycobacterial activity against Mycobacterium avium ATCC 25291. It is filed as functional. Also on record: concentration or dose not given beside the values. Put shortly: as §1
Assay [21] relates to Mycobacterium tuberculosis. As to the kind of experiment: Antimycobacterial activity against Mycobacterium tuberculosis H37Ra by MABA. It is filed as functional. Also on record: concentration or dose not given beside the values. A digest of the protocol: as §1

`[N-]=[N+]=NC(CBr)c1cn(COCCO)c(=O)[nH]c1=O` (stereo not given): the outcome in [1], in assay [4], in [5], in [6], in assay [7] and in [9] was inactive. Also, the result in [11], in assay [13] and in assay [14] was inactive. In assay [2], this molecule came in with an inhibition at 100 µg/mL of 100%. The Activity result in assay [3] is “Not toxic”. In assay [8], this molecule registered an inhibition at 10 µg/mL of 50%. The inhibition at 50 µg/mL in assay [10] and in assay [12] was 100% in each case.
With `CCCCCCCCC#Cc1cn(COC(CO)CO)c(=O)[nH]c1=O`, the result in assay [1], in [4], in [5], in [6], in assay [7] and in assay [9] was inactive. In addition, the result in [11], in [13] and in assay [14] was inactive. Moreover, the inhibition at 100 µg/mL in assay [15] and in assay [2] was 100% each time. For the same molecule, in assay [3], the Activity entry is “Not toxic”. The inhibition at 10 µg/mL in assay [8] is 50%. Moreover, the figures for the inhibition at 50 µg/mL in assay [10] and in [12] were 25% and 100%, respectively.
With `CCCCCCCCCCC#Cc1cn(COC(CO)CO)c(=O)[nH]c1=O`, the result in assay [1], in assay [4], in [5], in assay [6], in assay [7] and in assay [9] was inactive. Also, the result in assay [11], in assay [13] and in [14] was inactive. Besides, the inhibition at 100 µg/mL in assay [15] and in [2] was 100% throughout. In addition, in [3], the Activity result is “Not toxic”. The molecule also yielded an inhibition at 10 µg/mL in assay [8] of 50%. The results for the inhibition at 50 µg/mL in assay [10] and in assay [12] were 25% and 100%, respectively.
Consider `CO[C@H]1/C=C/O[C@@]2(C)Oc3c(C)c(O)c4c(O)c(c(/C=N/N5CCN(C)CC5)c(O)c4c3C2=O)NC(=O)/C(C)=C\C=C\[C@H](C)[C@H](O)[C@@H](C)[C@@H](O)[C@@H](C)[C@H](OC(C)=O)[C@@H]1C` [RIFAMPIN], for which the inhibition at 1 µg/mL in assay [16] and in [17] was 100% in each case. At 2 µg/mL the inhibition in assay [18] was 90%.
In the case of `C=C(N=[N+]=[N-])c1cn(COCCO)c(=O)[nH]c1=O`, the outcome in assay [1], in [4], in assay [5], in assay [6], in assay [7] and in assay [9] was inactive. Further, the result in assay [11], in assay [13] and in [14] was inactive. Besides, the inhibition at 100 µg/mL in [15] was found to be 50%; in assay [2], 100%. The Activity entry in assay [3] was “Not toxic”. The results for the inhibition at 10 µg/mL in [8] and in assay [19] were 25% and 50%, respectively. The inhibition at 50 µg/mL in assay [10] turned out to be 50%; in [12], 100%.
As to `[N-]=[N+]=NC(CI)c1cn(COCCO)c(=O)[nH]c1=O` (stereo not given), the result in assay [1], in assay [4], in assay [5], in assay [6], in assay [7] and in assay [9] was inactive. In addition, the result in [11], in assay [13] and in assay [14] was inactive. In addition, the inhibition at 100 µg/mL was found to be 50% in assay [15] and 100% in [2]. Further, the Activity entry in assay [3] was “Not toxic”. The inhibition at 10 µg/mL in [8] worked out at 50%. The inhibition at 50 µg/mL was found to be 50% in [10] and 100% in assay [12].
`[N-]=[N+]=NC(CBr)c1cn(COC(CO)CO)c(=O)[nH]c1=O` (stereo not given): the result in [1], in assay [4], in assay [5], in assay [6], in assay [7] and in [9] was inactive. For the same molecule, the result in assay [11], in assay [13] and in [14] was inactive. The Inhibition in [20] and in assay [21] was 0% throughout.
Regarding `O=c1[nH]c(=O)n(COCCO)cc1Br`, the result in assay [1], in assay [4], in assay [5], in [6], in assay [7] and in assay [9] was inactive. The outcome in assay [11], in assay [13] and in [14] was inactive. For the same molecule, the Inhibition in [20] and in [21] was 0% throughout.
On to `[N-]=[N+]=NC(CCl)c1cn(COCCO)c(=O)[nH]c1=O` (stereo not given), for which the outcome in [1], in [4], in assay [5], in [6], in assay [7] and in [9] was inactive. In addition, the outcome in [11], in assay [13] and in assay [14] was inactive. For the same molecule, the inhibition at 100 µg/mL in assay [15] and in assay [2] was 100% each time. Further, the Activity result in [3] is “Not toxic”. Further, the inhibition at 10 µg/mL in [8] and in assay [19] was 50% throughout. For the same molecule, the inhibition at 50 µg/mL in [10] and in assay [12] was 100% throughout.
Consider `C=Cc1cn(COCCO)c(=O)[nH]c1=O`, for which the outcome in assay [1], in [4], in assay [5], in assay [6], in assay [7] and in assay [9] was inactive. For the same molecule, the outcome in assay [11], in assay [13] and in assay [14] was inactive. Besides, the Inhibition in assay [20] and in assay [21] was 0% throughout.
With `Nc1cn(COCCO)c(=O)[nH]c1=O`, the outcome in assay [1], in assay [4], in assay [5], in assay [6], in assay [7] and in assay [9] was inactive. Moreover, the outcome in assay [11], in assay [13] and in assay [14] was inactive. The Inhibition in assay [20] and in assay [21] was 0% in each case.
Take `CCCCCCCCCCC#Cc1cn(COCCO)c(=O)n(C#CCCCCCCCCCC)c1=O`: the result in assay [1], in assay [4], in [5], in assay [6], in [7] and in assay [9] was inactive. For the same molecule, the outcome in assay [11], in assay [13] and in assay [14] was inactive. Further, the Inhibition in assay [20] and in [21] was 0% in each case.
On to `CC[C@H]1OC(=O)[C@H](C)[C@@H](O[C@H]2C[C@@](C)(OC)[C@@H](O)[C@H](C)O2)[C@H](C)[C@@H](O[C@@H]2O[C@H](C)C[C@H](N(C)C)[C@H]2O)[C@](C)(OC)C[C@@H](C)C(=O)[C@H](C)[C@@H](O)[C@]1(C)O` [CLARITHROMYCIN], for which the inhibition at 2 µg/mL in assay [18] came out at 95%.

One may read the inhibition as the relative decrease from the control value, in per cent. As a reminder, the Inhibition is the relative decrease from the control value, in per cent.
